According to ChEMBL document CHEMBL1132570, “Synthesis of cytotoxic indenoisoquinoline topoisomerase I poisons” (1999):

Columns and labels:
OVCAR-3 = assay: Cytotoxicity against ovarian OVCAR-3 human cancer cell line.; assay type: functional
In short: (§1)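 GI50 = concentration giving 50% growth inhibition, from a screen of about 55 human cancer cell lines over a 10^-8 to 10^-4 M test range. Values come from two determinations where a population standard deviation is shown, otherwise from single determinations.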

HOP-62 = assay: Cytotoxicity against lung HOP-62 human cancer cell line.; assay type: functional; in short: as §1
UACC-62 = assay: In vitro cytotoxicity against UACC-62 (Human melanoma) cell line.; assay type: functional; in short: as §1
[1] = target: T1, DNA topoisomerase 1 (Homo sapiens) (UniProt P11387); assay: The activity was examined against DNA topoisomerase I mediated DNA cleavage using 3''-End-labelled 161 BP plasmid DNA. + indicates between 20 and 50% of the activity of 1 uM camptothecin
T1 sequence (whole entry): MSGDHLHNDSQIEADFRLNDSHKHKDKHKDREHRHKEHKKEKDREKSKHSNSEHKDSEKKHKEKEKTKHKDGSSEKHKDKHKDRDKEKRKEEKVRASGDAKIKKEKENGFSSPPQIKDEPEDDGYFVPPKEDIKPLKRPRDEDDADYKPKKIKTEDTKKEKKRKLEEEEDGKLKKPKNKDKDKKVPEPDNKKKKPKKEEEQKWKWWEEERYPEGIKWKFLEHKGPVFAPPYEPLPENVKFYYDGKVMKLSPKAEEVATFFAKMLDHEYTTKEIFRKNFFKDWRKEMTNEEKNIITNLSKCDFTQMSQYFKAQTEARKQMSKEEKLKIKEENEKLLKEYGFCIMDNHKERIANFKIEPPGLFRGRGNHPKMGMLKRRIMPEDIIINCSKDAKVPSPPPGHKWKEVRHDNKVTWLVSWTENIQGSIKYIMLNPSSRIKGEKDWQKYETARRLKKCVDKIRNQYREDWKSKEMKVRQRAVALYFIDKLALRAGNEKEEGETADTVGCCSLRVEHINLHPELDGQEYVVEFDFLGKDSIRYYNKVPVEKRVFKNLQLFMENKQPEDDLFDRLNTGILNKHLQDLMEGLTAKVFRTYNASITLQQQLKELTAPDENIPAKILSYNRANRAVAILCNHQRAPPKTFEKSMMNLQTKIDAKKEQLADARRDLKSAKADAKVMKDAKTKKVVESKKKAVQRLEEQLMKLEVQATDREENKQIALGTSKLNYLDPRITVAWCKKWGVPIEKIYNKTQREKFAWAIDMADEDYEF
In short: (§2)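 A 161 bp PvuII–HindIII fragment of pBluescript SK(–) was 3'-end-labeled at the HindIII site with [α-32P]dCTP by Klenow fill-in. About 50 000 dpm per reaction was incubated with top1 and drug (0.1–300 μM) at 30 °C for 30 min, then stopped with 0.5% SDS (final). Products were run on 16% polyacrylamide/7 M urea gels at 51 °C and imaged by phosphorimager.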

DU-145 = assay: Cytotoxicity against prostate DU-145 human cancer cell line.; assay type: functional; in short: as §1
HCT-116 = assay: Cytotoxicity against colon HCT116 human cancer cell line.; assay type: functional; in short: as §1
MDA-MB-435 = assay: In vitro cytotoxicity against MDA-MB-435 (Human breast cancer) cell line.; assay type: functional; in short: as §1
SN12C = assay: In vitro cytotoxicity against SN12C (Human renal cancer) cell line.; assay type: functional; in short: as §1
[2] = target: T1, DNA topoisomerase 1 (Homo sapiens); assay: The activity was examined against DNA topoisomerase I mediated DNA cleavage using 3''-End-labelled 161 BP plasmid DNA. +/- less than 20% of the activity 0f 1 uM camptothecin; in short: as §2
SF-539 = assay: Compound was tested for its cytotoxicity against CNS SF-539 Human cancer cell line; assay type: functional; in short: as §1
[3] = target: T1, DNA topoisomerase 1 (Homo sapiens); assay: The activity was examined against DNA topoisomerase I mediated DNA cleavage using 3'-End-labelled 161 BP plasmid DNA. 0 indicates inactive; in short: as §2
[4] = target: T1, DNA topoisomerase 1 (Homo sapiens); assay: The activity was examined against DNA topoisomerase I mediated DNA cleavage using 3''-End-labelled 161 BP plasmid DNA.+ indicates between 20 and 50% of the activity of 1 uM camptothecin; in short: as §2
[5] = target: T1, DNA topoisomerase 1 (Homo sapiens); assay: The activity was examined against DNA topoisomerase I mediated DNA cleavage using 3''-End-labelled 161 BP plasmid DNA. +/- indicates less than 20% of the activity of 1 uM camptothecin; in short: as §2
[6] = target: T1, DNA topoisomerase 1 (Homo sapiens); assay: The activity was examined against DNA topoisomerase I mediated DNA cleavage using 3''-End-labelled 161 BP plasmid DNA; +/- less than 20% of the activity of 1 uM camptothecin; in short: as §2
[7] = target: T1, DNA topoisomerase 1 (Homo sapiens); assay: The activity was examined against DNA topoisomerase I mediated DNA cleavage using 3'-End-labelled 161 BP plasmid DNA.0 indicates inactive; in short: as §2

Row | Compound | GI50 (OVCAR-3) [µM] | GI50 (HOP-62) [µM] | GI50 (UACC-62) [µM] | Top1 cleavage activity [1] | GI50 (DU-145) [µM] | GI50 (HCT-116) [µM] | GI50 (MDA-MB-435) [µM] | GI50 (SN12C) [µM] | Top1 cleavage activity [2] | GI50 (SF-539) [µM] | Top1 cleavage activity [3] | Top1 cleavage activity [4] | Top1 cleavage activity [5] | Top1 cleavage activity [6] | Top1 cleavage activity [7]
1 | COc1cc2c3c(n(CCCCCO)c(=O)c2cc1OC)-c1cc2c(cc1C3=O)OCO2 | > 100 | 8.7 | > 100 | 20-50% of the activity of 1 uM camptothecin | 5.1 | > 100 | > 100 |  |  |  |  |  |  |  | 
2 | CCn1c2c(c3cc(OC)c(OC)cc3c1=O)C(=O)c1cc3c(cc1-2)OCO3 | 3 | 2.2 | 2.1 |  | 2.3 | 2.6 | 2.6 | 3.6 | +/- | 2 |  |  |  |  | 
3 | CCn1c2c(c3ccccc3c1=O)C(=O)c1ccccc1-2 |  |  |  |  |  |  |  |  |  |  | 0 |  |  |  | 
4 | Cn1c2c(c3ccccc3c1=O)C(=O)c1cc3c(cc1-2)OCO3 | > 100 | 22 | > 100 |  | > 100 | 54 |  | > 100 |  |  |  | 20-50% of the activity of 1 uM camptothecin |  |  | 
5 | CCCn1c2c(c3ccccc3c1=O)C(=O)c1ccccc1-2 |  |  |  |  |  |  |  |  |  |  | 0 |  |  |  | 
6 | C=CCn1c2c(c3cc(OC)c(OC)cc3c1=O)C(=O)c1cc3c(cc1-2)OCO3 | 6.6 | 3.4 |  |  | 3.2 | 2.3 | 5.2 | 2.6 |  | 2.2 |  | 20-50% of the activity of 1 uM camptothecin |  |  | 
7 | CCCCn1c2c(c3ccccc3c1=O)C(=O)c1cc3c(cc1-2)OCO3 | 94 | 17 | 8.2 |  | 38 | 2.9 | > 100 | 37 |  | 9 |  | 20-50% of the activity of 1 uM camptothecin |  |  | 
8 | COc1cc2c(cc1OC)[C@H]1C(=O)c3cc4c(cc3[C@H]1N(C)C2=O)OCO4 | 6.7 | 9.4 | 0.42 |  | 4.1 | 2 | 17 | 2.1 |  | 3.1 |  |  | +/- |  | 
9 | COc1cc2c3c(n(C)c(=O)c2cc1OC)-c1cc2c(cc1C3=O)OCO2 |  | 1.3 | 4.2 |  | 37 | 35 | 96 | 68 |  | 41 |  |  |  |  | 
10 | O=C1c2ccccc2-c2c1c1ccccc1c(=O)n2CCCCCO | 93 | 4.4 | 14.3 | 20-50% of the activity of 1 uM camptothecin | 3.4 | 3.9 | 41 |  |  |  |  |  |  |  | 
11 | CCN1C(=O)c2cc(OC)c(OC)cc2[C@@H]2[C@H]1c1cc3c(cc1[C@@H]2O)OCO3 | > 100 | > 100 |  |  | > 100 | > 100 | > 100 | > 100 |  | > 100 | 0 |  |  |  | 
12 | COc1cc2c3c(n(Cc4ccccc4)c(=O)c2cc1OC)-c1cc2c(cc1C3=O)OCO2 | > 100 | 12 | 50 |  | 4 | > 100 | > 100 |  |  |  |  |  |  | +/- | 
13 | COc1cc2c3c(n(C)c(=O)c2cc1OC)-c1cc(OCc2ccccc2)c(OCc2ccccc2)cc1C3=O | 58 | 46 | > 100 |  | > 100 | 80 | > 100 | > 100 |  | 39 |  |  |  |  | 0
